For 24 compounds, IC50 and Activity results are on record in ChEMBL document CHEMBL1629449, “Structure-based design, synthesis, and pharmacological evaluation of 3-(aminoalkyl)-5-fluoroindoles as myeloperoxidase inhibitors” (J Med Chem, 2010).

Experiment [1] deals with T1, Myeloperoxidase (Homo sapiens, UniProt P05164).
T1 sequence (P05164 whole entry): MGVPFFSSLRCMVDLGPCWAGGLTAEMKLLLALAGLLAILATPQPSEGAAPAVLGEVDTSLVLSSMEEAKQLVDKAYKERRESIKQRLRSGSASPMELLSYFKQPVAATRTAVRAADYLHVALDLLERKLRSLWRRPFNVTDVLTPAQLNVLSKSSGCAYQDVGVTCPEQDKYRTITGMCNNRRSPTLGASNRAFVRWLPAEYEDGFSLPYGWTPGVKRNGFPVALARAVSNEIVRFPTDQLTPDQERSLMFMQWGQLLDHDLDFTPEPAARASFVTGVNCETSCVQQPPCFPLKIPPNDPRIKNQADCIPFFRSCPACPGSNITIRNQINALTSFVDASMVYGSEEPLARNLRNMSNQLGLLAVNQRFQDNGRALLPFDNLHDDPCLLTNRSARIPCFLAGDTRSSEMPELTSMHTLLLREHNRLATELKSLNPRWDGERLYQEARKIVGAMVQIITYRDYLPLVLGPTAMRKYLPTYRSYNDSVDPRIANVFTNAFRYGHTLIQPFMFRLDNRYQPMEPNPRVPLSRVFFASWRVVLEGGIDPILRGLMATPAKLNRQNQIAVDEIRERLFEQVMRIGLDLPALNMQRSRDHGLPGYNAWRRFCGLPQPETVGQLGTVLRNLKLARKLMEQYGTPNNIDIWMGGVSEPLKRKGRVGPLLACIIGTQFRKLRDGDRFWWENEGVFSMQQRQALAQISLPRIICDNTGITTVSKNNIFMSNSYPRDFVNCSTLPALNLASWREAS
Nature of the experiment: Inhibition of recombinant MPO mediated taurine chlorination by microplate reader method. The class given is single protein. The procedure, abridged: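 Recombinant MPO (40 nM) was incubated with taurine (15 mM) in pH 7.4 phosphate buffer (10 mM/300 mM NaCl) with compound up to 20 μM at 37 °C. The reaction was started with H2O2 (100 μM) and stopped with catalase after 5 min. Taurine chloramine was read with thionitrobenzoic acid at 412 nm. The no-H2O2 control was set as 100% inhibition. IC50 is the mean ± SD of 3 independent experiments.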

Experiment [2] has as its target T1, Myeloperoxidase. Description: Inhibition of recombinant MPO mediated LDL oxidation using MPO/Cl-/H2O2 system. In outline: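 LDL was isolated from human plasma by ultracentrifugation. It was oxidised at 37 °C in PBS pH 7.2 with MPO (1 μg/mL), LDL (1000 μg/mL), HCl (4 mM), H2O2 (100 μM) and test drug, final concentrations. The reaction was stopped after 5 min on ice. Oxidised LDL was detected by ELISA with Mab AG9 (A405). Most IC50s came from three concentrations (1000, 100, 50 nM).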

Experiment [3] deals with T2, Myeloperoxidase (Homo sapiens) (UniProt P05164).
T2 sequence (whole entry): T1 sequence (P05164 whole entry)
Nature of the experiment: Inhibition of recombinant MPO assessed as rate of electron donation to MPO redox intermediate compound I by sequential mixing stopped flow spectroscopy. The procedure, abridged:
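Stopped-flow kinetics at pH 7.4, 25 °C, in 200 mM phosphate buffer with 2% (v/v) organic solvent. Purified MPO (purity index at least 0.86) at 8 μM was premixed with 80 μM H2O2. Each kobs is the mean of at least three determinations. k3 was taken as the slope of kobs versus substrate concentration.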

For experiment [4], the target named is T2, Myeloperoxidase (Homo sapiens). Description: Inhibition of recombinant MPO assessed as rate of electron donation to MPO redox intermediate compound II by sequential mixing stopped flow spectroscopy. In outline: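 Stopped-flow at pH 7.4, 25 °C, in 200 mM phosphate buffer. Each kobs is the mean of at least three determinations. The second-order rate constant was taken as the slope of kobs versus substrate concentration.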

Some results are limits rather than exact numbers.

For orientation: IC50 means the midpoint of a concentration-inhibition curve. Consider `CCN(CC)Cc1c[nH]c2ccc(F)cc12`, for which the IC50 on Myeloperoxidase [1] is 0.2 µM; on Myeloperoxidase [2], over 1 µM.

Consider `CCN(CC)CCCc1c[nH]c2ccc(F)cc12`, for which the half-maximal inhibitory concentration (IC50) at Myeloperoxidase [1] was 0.35 µM; at Myeloperoxidase [2], 0.39 µM. The corresponding values for `Fc1ccc2[nH]cc(CCCN3CCCC3)c2c1` are 0.32 µM and 0.21 µM. For the compound `NCCCCCCc1c[nH]c2ccc(F)cc12`, at Myeloperoxidase [2], the half-inhibitory concentration (IC50) was 0.58 µM. On the same count and under the same terms, then `Fc1ccc2[nH]cc(CCN3CCCC3)c2c1`, with 1.03 µM.

Regarding `CCCCNCCc1c[nH]c2ccc(F)cc12`, the results for the IC50 at Myeloperoxidase [1] and on Myeloperoxidase [2] were 1.03 µM and 0.25 µM, respectively. Consider `NCCCCCc1c[nH]c2ccc(F)cc12`, for which the Activity in experiment [3] came to 1 ×10⁷ /M/s; in experiment [4], 506 M⁻¹ s⁻¹. The 50% inhibitory concentration (IC50) on Myeloperoxidase [2] is 0.005 µM.

Turning to `CCN(CC)CCc1c[nH]c2ccc(F)cc12`, the IC50 at Myeloperoxidase [2] stood at 0.51 µM. Take `CCCNCCc1c[nH]c2ccc(F)cc12`: the IC50 stood at 0.8 µM at Myeloperoxidase [1] and 0.46 µM at Myeloperoxidase [2]. The corresponding values for `CCCNCCCc1c[nH]c2ccc(F)cc12` are 0.17 µM and 0.34 µM. Consider `NCCCc1c[nH]c2ccc(F)cc12`, for which the IC50 on Myeloperoxidase [2] is 0.65 µM. Consider `CN1CCN(CCc2c[nH]c3ccc(F)cc23)CC1`, for which the results for the 50% inhibitory concentration (IC50) on Myeloperoxidase [1] and on Myeloperoxidase [2] were 0.2 µM and 0.65 µM, respectively. The corresponding values for `CCNCCCc1c[nH]c2ccc(F)cc12` are 0.3 µM and 0.19 µM. Turning to `NCCCCc1c[nH]c2ccc(F)cc12`, the Activity in experiment [3] came to 1.1 ×10⁷ /M/s; in experiment [4], 360 M⁻¹ s⁻¹. For the same compound, the IC50 on Myeloperoxidase [2] was 0.012 µM.

`CN(C)CCc1c[nH]c2ccc(F)cc12`: the IC50 at Myeloperoxidase [2] was found to be 0.58 µM. Take `CCNCCc1c[nH]c2ccc(F)cc12`: the IC50 at Myeloperoxidase [1] is 0.3 µM; at Myeloperoxidase [2] it was 0.85 µM.

`CCCCNCCCc1c[nH]c2ccc(F)cc12`: the IC50 on Myeloperoxidase [1] came to 1.5 µM; at Myeloperoxidase [2] it was 0.017 µM.

Consider `NCc1c[nH]c2ccc(F)cc12`, for which the 50% inhibitory concentration (IC50) on Myeloperoxidase [1] was 0.9 µM; at Myeloperoxidase [2], over 1 µM. The corresponding values for `CN1CCN(CCCc2c[nH]c3ccc(F)cc23)CC1` are 0.35 µM and 0.31 µM. The corresponding values for `CNCCCc1c[nH]c2ccc(F)cc12` are 0.2 µM and 0.026 µM. The corresponding values for `CNCCc1c[nH]c2ccc(F)cc12` are 0.2 µM and 0.65 µM. For `NCCc1c[nH]c2ccc(F)cc12`, the half-inhibitory concentration (IC50) at Myeloperoxidase [2] is 0.94 µM.

Regarding `CN1CCN(Cc2c[nH]c3ccc(F)cc23)CC1`, the IC50 on Myeloperoxidase [1] was 1 µM; on Myeloperoxidase [2], over 1 µM.

Consider `CN(C)CCCc1c[nH]c2ccc(F)cc12`, for which, at Myeloperoxidase [2], the IC50 stood at 0.049 µM.
